ChEMBL document CHEMBL3632511, “Oxopyrido[2,3-d]pyrimidines as Covalent L858R/T790M Mutant Selective Epidermal Growth Factor Receptor (EGFR) Inhibitors” (ACS Med Chem Lett, 2015)

Experiments:
[1] = molecular target: T1, Epidermal growth factor receptor (Homo sapiens, UniProt P00533); assay: Binding affinity to wild type EGFR (unknown origin)
[2] = molecular target: Epidermal growth factor receptor (Homo sapiens, UniProt P00533, L858R/T790M); assay: Binding affinity to EGFR T790M/L858R double mutant (unknown origin); format: protein assay
[3] = Volume of distribution at steady state in Sprague-Dawley rat at 1 mg/kg, iv; format: ADME, organism-based; settings: in vivo, read-out: Vdss
Method in brief: (§1)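 Male Sprague Dawley rats, 3 animals per route; mean values. IV dose 1 mg/kg as a DMSO solution. Oral dose 10 mg/kg, in one of three vehicles by compound: 1% Pluronic F68/2% HPMC/15% HPBCD/82% water–methanesulfonic acid pH 4.5; 20% HPBCD/80% water–methanesulfonic acid pH 4.0; or 1% Pluronic F68/2% HPMC/97% water–methanesulfonic acid pH 4.0.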

[4] = molecular target: Tyrosine-protein kinase Blk (Homo sapiens, UniProt P51451); assay: Competitive binding affinity to human BLK in presence of immobilized ligand
Mus musculus [5] = assay: In vivo inhibition of EGFR L858R/T790M double mutant phosphorylation in human NCI-H1975 cells xenografted in athymic nude mouse at 30 mg/kg, po measured at >12 hrs by mesoscale multiplex assay relative to control; format: functional
Method in brief: (§2)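 Time-course PD in mice carrying matrigel plugs of H1975 cells after a single oral dose of 30 mg/kg. Tumor cell plugs and plasma harvested at 2, 4, 8, 12 and 24 h post dose. Plug p-EGFR measured, and plasma drug concentration taken for Cmax.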

[6] = molecular target: Tyrosine-protein kinase JAK1 (Homo sapiens, UniProt P23458); assay: Competitive binding affinity to human JAK1 JH2 domain pseudokinase in presence of immobilized ligand
[7] = Oral bioavailability in Sprague-Dawley rat at 10 mg/kg; format: ADME, organism-based; settings: Sprague-Dawley, in vivo; method in brief: as §1
[8] = molecular target: Tyrosine-protein kinase ITK/TSK (Homo sapiens, UniProt Q08881); assay: Competitive binding affinity to human ITK in presence of immobilized ligand
[9] = Fraction unbound in rat plasma at 5 uM by rapid equilibrium dialysis method; format: ADME, cell-free
[10] = molecular target: Receptor tyrosine-protein kinase erbB-2 (Homo sapiens, UniProt P04626); assay: Competitive binding affinity to human ERBB2 in presence of immobilized ligand
[11] = Cmax in athymic nude mouse xenografted with human NCI-H1975 cells at 30 mg/kg, po measured at 2 hrs; format: ADME, organism-based; design: dose 30 mg/kg, route oral; settings: in vivo; method in brief: as §2
Mus musculus [12] = assay: In vivo inhibition of EGFR L858R/T790M double mutant phosphorylation in human NCI-H1975 cells xenografted in athymic nude mouse at 30 mg/kg, po measured at 4 hrs by mesoscale multiplex assay relative to control; format: functional
Method in brief: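 Female athymic nude mice carried matrigel plugs holding 5 x 10⁶ H1975 cells, n = 3 per group. Control or compound given at 30 mg/kg po. Plugs and plasma taken 4 h after dosing. p-EGFR in plug measured by quantitative MSD assay, given as % p-EGFR/PRAS40 vs control.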

[13] = molecular target: Dual specificity protein kinase TTK (Homo sapiens) (UniProt P33981); assay: Competitive binding affinity to human TTK at 1 uM in presence of immobilized ligand relative to control
Method in brief: (§3)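 Kinase selectivity by competitive binding in the ScanMAX KINOMEscan panel of […] protein and lipid kinases. Compound tested at 1 μM; binding expressed as percentage of control (POC).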

[14] = molecular target: Tyrosine-protein kinase JAK3 (Homo sapiens, UniProt P52333); assay: Competitive binding affinity to human JAK3 in presence of immobilized ligand
[15] = molecular target: Epidermal growth factor receptor (Homo sapiens, UniProt P00533, 746-750DEL); assay: Inhibition of EGFR 746 to 750 deletion mutant phosphorylation in human HCC827 cells after 60 mins by mesoscale multiplex assay; format: cell-based
[16] = molecular target: T1, Epidermal growth factor receptor; assay: Inhibition of wild type EGFR phosphorylation in human A431 cells after 60 mins by mesoscale multiplex assay; format: cell-based, A-431
Rattus norvegicus = organism: Rattus norvegicus; assay: Hepatobiliary toxicity in Sprague-Dawley rat measured for 4 days; format: organism-based; settings: in vivo, 96 h
rat MDR1 (P-gp) [17] = assay: Permeability across pig LLC-PK1 cells transfected with rat MDR1 gene; format: ADME, cell-based, Sus scrofa; settings: read-out: permeability
[18] = molecular target: T2, Tyrosine-protein kinase BTK (Homo sapiens, UniProt Q06187); assay: Competitive binding affinity to human BTK at 1 uM in presence of immobilized ligand relative to control; method in brief: as §3
T2 sequence (Q06187 whole entry): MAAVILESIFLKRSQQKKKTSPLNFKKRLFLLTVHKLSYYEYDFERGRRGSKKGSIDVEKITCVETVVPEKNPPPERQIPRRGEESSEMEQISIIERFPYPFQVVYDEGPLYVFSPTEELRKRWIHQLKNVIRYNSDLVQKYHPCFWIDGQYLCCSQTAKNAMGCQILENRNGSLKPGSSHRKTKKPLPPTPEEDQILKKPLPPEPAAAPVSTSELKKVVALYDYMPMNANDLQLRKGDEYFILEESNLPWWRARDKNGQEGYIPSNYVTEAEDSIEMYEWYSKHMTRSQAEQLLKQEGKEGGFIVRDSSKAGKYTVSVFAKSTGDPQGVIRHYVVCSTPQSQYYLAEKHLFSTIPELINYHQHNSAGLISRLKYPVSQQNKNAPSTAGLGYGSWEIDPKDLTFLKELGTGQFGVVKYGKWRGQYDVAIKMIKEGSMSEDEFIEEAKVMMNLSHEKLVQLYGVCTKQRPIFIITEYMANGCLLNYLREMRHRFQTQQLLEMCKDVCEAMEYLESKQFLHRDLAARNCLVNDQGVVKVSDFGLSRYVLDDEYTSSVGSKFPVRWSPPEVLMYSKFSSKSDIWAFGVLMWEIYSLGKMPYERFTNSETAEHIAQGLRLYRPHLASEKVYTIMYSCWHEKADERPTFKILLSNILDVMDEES

[19] = molecular target: Dual specificity protein kinase TTK (Homo sapiens, UniProt P33981); assay: Competitive binding affinity to human TTK in presence of immobilized ligand
[20] = Fraction unbound in mouse plasma at 5 uM by rapid equilibrium dialysis method; format: ADME, cell-free
[21] = AUC (0 to infinity) in Sprague-Dawley rat at 10 mg/kg, po; format: ADME, organism-based; design: dose 10 mg/kg, route oral, time infinity; settings: Sprague-Dawley, in vivo; method in brief: as §1
[22] = Clearance in Sprague-Dawley rat at 1 mg/kg, iv; format: ADME, organism-based; settings: Sprague-Dawley, in vivo; method in brief: as §1
[23] = Cytotoxicity against human HCC827 cells harboring EGFR 746 to 750 deletion mutant assessed as inhibition of cell proliferation after 72 hrs by CellTiter-Glo assay; format: functional, cell-based; settings: HCC827, 72 h
[24] = Half life in Sprague-Dawley rat at 1 mg/kg, iv; format: ADME, organism-based; settings: in vivo; method in brief: as §1
[25] = molecular target: Cyclin-G-associated kinase (Homo sapiens, UniProt O14976); assay: Competitive binding affinity to human GAK in presence of immobilized ligand
Cyclin-G-associated kinase, sequence (O14976 whole entry): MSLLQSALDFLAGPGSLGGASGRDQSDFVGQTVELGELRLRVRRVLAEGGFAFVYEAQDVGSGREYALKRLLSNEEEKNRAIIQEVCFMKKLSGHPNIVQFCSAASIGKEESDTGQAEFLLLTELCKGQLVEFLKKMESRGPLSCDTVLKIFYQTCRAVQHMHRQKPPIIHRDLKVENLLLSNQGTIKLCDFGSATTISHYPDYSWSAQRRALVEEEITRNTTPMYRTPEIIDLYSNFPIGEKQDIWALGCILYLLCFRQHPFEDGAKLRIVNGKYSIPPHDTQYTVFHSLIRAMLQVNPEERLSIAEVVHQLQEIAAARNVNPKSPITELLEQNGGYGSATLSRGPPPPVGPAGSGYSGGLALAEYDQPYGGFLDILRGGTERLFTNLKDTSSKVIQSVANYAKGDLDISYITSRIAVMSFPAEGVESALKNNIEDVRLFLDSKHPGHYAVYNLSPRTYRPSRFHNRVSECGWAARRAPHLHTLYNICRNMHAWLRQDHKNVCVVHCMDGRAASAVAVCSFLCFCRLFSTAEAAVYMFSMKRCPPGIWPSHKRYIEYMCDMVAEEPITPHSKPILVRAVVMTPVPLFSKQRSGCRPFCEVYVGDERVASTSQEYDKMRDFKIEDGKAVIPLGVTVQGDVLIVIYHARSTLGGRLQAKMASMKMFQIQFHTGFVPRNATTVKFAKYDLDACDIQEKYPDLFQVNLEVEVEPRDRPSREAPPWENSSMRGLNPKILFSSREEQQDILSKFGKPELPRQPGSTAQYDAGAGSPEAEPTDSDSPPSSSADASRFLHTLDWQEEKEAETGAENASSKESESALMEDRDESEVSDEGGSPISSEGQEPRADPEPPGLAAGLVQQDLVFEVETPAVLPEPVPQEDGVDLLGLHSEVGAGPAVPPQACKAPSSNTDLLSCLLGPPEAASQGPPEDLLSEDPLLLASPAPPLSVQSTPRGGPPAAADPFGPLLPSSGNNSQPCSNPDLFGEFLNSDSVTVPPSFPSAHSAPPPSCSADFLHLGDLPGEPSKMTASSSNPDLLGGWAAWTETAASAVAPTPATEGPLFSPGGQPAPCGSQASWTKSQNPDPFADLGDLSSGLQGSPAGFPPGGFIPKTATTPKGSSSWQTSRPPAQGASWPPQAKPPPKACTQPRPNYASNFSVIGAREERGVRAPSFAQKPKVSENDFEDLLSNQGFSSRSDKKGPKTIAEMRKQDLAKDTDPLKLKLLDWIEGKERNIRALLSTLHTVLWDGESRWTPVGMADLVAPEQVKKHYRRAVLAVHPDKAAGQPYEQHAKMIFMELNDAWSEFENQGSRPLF

human MDR1 (P-gp) [26] = assay: Efflux ratio of permeability across pig LLC-PK1 cells transfected with human MDR1 gene; format: ADME, cell-based, Sus scrofa
[27] = Fraction unbound in dog plasma at 5 uM by rapid equilibrium dialysis method; format: ADME, cell-free, Canis lupus familiaris
[28] = molecular target: T1, Epidermal growth factor receptor; assay: Competitive binding affinity to human wild type EGFR in presence of immobilized ligand
[29] = Selectivity ratio of IC50 for wild type EGFR phosphorylation in human A431 cells to IC50 for EGFR 746 to 750 deletion mutant phosphorylation in human HCC827 cells; format: ADME, cell-based
Mus musculus [30] = assay: Toxicity in athymic nude mouse xenografted with human NCI-H1975 cells assessed as change in body weight at 30 mg/kg, po qd administered for 2 weeks started on day 6 post tumor implantation; format: organism-based; settings: in vivo, 336 h
[31] = molecular target: Receptor tyrosine-protein kinase erbB-4 (Homo sapiens, UniProt Q15303); assay: Competitive binding affinity to human ERBB4 in presence of immobilized ligand
[32] = AUC (0 to infinity) in athymic nude mouse xenografted with human NCI-H1975 cells at 30 mg/kg, po; format: ADME, organism-based; design: dose 30 mg/kg, route oral, time infinity; settings: in vivo
NCI-H1975 [33] = assay: Cytotoxicity against human NCI-H1975 cells harboring EGFR L858R/T790M double mutant assessed as inhibition of cell proliferation after 72 hrs by CellTiter-Glo assay; format: functional, cell-based; settings: NCI-H1975, 72 h
[34] = molecular target: Epidermal growth factor receptor (Homo sapiens, UniProt P00533, T790M); assay: Competitive binding affinity to human EGFR T790M mutant in presence of immobilized ligand; format: protein assay
Epidermal growth factor receptor (Homo sapiens, UniProt P00533, T790M), sequence (P00533 25-1210 T790M limits assumed): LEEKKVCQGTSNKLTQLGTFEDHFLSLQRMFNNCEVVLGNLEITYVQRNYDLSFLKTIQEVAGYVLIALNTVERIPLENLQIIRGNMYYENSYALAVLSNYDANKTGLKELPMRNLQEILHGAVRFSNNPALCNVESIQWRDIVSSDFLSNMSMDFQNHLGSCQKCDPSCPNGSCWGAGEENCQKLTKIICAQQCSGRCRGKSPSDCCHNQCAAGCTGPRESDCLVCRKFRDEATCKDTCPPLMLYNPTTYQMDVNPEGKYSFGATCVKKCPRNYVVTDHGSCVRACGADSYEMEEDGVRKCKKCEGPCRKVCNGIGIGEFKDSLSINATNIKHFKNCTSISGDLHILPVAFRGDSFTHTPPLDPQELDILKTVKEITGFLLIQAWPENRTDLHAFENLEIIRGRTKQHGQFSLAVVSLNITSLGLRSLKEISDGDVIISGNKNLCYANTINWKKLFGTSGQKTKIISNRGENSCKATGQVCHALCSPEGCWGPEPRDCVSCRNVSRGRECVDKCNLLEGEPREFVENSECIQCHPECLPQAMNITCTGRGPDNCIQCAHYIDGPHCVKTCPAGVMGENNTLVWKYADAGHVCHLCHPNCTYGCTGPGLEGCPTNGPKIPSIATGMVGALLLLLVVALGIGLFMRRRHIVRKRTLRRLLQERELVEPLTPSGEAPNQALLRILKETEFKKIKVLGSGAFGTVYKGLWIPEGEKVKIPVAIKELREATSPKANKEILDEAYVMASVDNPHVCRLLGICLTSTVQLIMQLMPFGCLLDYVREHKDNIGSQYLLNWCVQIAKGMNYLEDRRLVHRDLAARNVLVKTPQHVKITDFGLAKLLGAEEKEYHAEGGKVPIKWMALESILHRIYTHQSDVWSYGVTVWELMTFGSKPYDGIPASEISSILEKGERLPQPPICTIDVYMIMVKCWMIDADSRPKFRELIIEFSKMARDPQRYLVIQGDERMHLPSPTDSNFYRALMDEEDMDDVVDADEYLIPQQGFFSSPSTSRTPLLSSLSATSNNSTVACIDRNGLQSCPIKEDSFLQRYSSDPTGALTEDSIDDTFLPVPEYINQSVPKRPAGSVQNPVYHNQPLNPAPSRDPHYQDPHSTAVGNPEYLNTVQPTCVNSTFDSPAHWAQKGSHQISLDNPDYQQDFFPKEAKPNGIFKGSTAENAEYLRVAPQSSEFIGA

[35] = AUC (0 to t) in athymic nude mouse xenografted with human NCI-H1975 cells at 30 mg/kg, po qd administered for 2 weeks started on day 6 post tumor implantation; format: ADME, organism-based; settings: in vivo
A-431 = assay: Cytotoxicity against human A431 cells expressing wild-type EGFR assessed as inhibition of cell proliferation after 72 hrs by CellTiter-Glo assay; format: cell-based; settings: A-431, 72 h
[36] = molecular target: T2, Tyrosine-protein kinase BTK; assay: Competitive binding affinity to human BTK in presence of immobilized ligand
[37] = molecular target: Tyrosine-protein kinase TXK (Homo sapiens, UniProt P42681); assay: Competitive binding affinity to human TXK in presence of immobilized ligand
Tyrosine-protein kinase TXK, sequence (P42681 whole entry): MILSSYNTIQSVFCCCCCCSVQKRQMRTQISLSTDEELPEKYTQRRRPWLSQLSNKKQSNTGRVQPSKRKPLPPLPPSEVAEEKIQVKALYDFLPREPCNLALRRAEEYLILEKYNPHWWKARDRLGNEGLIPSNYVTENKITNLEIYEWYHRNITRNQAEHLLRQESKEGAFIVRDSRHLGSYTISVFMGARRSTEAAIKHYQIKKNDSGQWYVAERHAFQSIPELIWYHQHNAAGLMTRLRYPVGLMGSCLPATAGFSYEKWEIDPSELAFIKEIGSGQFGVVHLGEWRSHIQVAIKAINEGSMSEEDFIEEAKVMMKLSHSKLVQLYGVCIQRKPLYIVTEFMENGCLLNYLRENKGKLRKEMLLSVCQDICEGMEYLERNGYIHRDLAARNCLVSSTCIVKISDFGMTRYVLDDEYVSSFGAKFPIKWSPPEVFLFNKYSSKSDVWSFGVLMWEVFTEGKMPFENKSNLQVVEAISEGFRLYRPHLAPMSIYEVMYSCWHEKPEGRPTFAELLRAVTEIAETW

NCI-H1975 [38] = assay: Antitumor activity against human NCI-H1975 cells xenografted in athymic nude mouse assessed as tumor growth inhibition at 30 mg/kg, po qd administered for 2 weeks started on day 6 post tumor implantation measured on day 19 relative to control; format: functional; settings: read-out: TGI
[39] = Fraction unbound in human plasma at 5 uM by rapid equilibrium dialysis method; format: ADME, cell-free
[40] = Selectivity ratio of IC50 for wild type EGFR phosphorylation in human A431 cells to IC50 for EGFR L858R/T790M double mutant phosphorylation in human NCI-H1975 cells; format: ADME, cell-based
rat MDR1 (P-gp) [41] = assay: Efflux ratio of permeability across pig LLC-PK1 cells transfected with rat MDR1 gene; format: ADME, cell-based, Sus scrofa
human MDR1 (P-gp) [42] = assay: Permeability across pig LLC-PK1 cells transfected with human MDR1 gene; format: ADME, cell-based, Sus scrofa; settings: read-out: permeability

T1 sequence (P00533 whole entry): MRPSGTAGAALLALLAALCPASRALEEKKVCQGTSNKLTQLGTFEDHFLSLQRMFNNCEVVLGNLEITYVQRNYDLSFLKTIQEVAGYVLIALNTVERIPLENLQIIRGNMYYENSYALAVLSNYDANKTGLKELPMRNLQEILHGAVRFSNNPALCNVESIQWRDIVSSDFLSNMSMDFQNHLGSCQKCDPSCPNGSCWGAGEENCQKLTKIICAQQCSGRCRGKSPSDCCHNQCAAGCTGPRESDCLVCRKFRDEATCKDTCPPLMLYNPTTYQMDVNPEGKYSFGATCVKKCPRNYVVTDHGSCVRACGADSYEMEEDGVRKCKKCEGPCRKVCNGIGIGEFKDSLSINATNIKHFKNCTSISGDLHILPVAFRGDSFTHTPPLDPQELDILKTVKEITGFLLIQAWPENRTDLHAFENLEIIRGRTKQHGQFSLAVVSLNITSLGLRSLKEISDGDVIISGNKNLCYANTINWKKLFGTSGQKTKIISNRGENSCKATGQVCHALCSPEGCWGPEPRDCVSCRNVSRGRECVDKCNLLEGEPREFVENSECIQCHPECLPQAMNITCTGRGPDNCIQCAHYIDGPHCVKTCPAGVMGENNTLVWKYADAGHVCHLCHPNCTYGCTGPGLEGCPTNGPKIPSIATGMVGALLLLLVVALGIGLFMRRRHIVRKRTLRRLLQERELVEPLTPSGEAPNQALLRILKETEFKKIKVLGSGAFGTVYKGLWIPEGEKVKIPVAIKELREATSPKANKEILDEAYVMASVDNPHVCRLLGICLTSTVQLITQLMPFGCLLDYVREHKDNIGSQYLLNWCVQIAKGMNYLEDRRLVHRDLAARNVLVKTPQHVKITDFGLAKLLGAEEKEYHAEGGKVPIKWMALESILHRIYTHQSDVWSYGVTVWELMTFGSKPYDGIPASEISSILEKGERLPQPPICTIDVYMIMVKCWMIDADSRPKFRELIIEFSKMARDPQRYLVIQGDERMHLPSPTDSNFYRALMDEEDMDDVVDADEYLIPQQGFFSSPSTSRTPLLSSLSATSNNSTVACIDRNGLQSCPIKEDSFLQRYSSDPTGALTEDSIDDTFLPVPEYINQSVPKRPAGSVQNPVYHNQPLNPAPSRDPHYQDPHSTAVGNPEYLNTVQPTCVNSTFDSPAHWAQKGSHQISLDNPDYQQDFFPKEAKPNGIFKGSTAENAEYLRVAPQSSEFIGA

SMILES: C=CC(=O)Nc1cccc(-n2c3nc(Nc4ccc(N5CCC(N(C)C)CC5)cc4OC)ncc3c(=O)n3ccnc23)c1
- Kd [1]: 310 nM
- Kd [2]: 2.6 nM

SMILES: C=CC(=O)Nc1cccc(-n2c(=O)cc(C)c3cnc(Nc4ccc(OCCN(C)C)cc4OC)nc32)c1
- Vd [3]: 22 L/kg
- Kd [4]: 320 nM
- inhibition in vivo at 30 mg/kg (Mus musculus [5]): > 50%
- Kd [6]: 2800 nM
- bioavailability [7]: 10%
- Kd [8]: 140 nM
- fraction unbound at 5 µM [9]: 0.27
- Kd [10]: 220 nM
- Cmax [11]: 100 nM
- inhibition in vivo at 30 mg/kg (Mus musculus [12]): 90%
- Activity [13]: 4%
- Kd [14]: 30 nM
- IC50 [15]: 9 nM
- IC50 [16]: 1050 nM
- Activity (Rattus norvegicus): Non-toxic
- Papp (rat MDR1 (P-gp) [17]): 10 ×10⁻⁶ cm/s
- Activity [18]: 17%
- Kd [19]: 81 nM
- fraction unbound at 5 µM [20]: 0.25
- AUC(0-inf) [21]: 0.66 µM·h
- clearance [22]: 150 mL/min/kg
- IC50 [23]: 28 nM
- half-life [24]: 4.5 h
- Kd [25]: 430 nM
- efflux ratio (human MDR1 (P-gp) [26]): > 37
- fraction unbound at 5 µM [27]: 0.46
- Kd [28]: 220 nM
- Ratio IC50 [29]: > 100
- Activity (Mus musculus [30]): Non-toxic
- Kd [31]: 130 nM
- AUC(0-inf) [32]: 0.33 µM·h
- IC50 (NCI-H1975 [33]): 4 nM
- Kd [34]: 0.96 nM
- AUC(0-t) at 336 h [35]: 0.56 µM·h
- IC50 (A-431): 2400 nM
- Kd [36]: 290 nM
- Kd [37]: 410 nM
- inhibition in vivo at 30 mg/kg (NCI-H1975 [38]): 90%
- fraction unbound at 5 µM [39]: 0.54
- Ratio IC50 [40]: > 100
- efflux ratio (rat MDR1 (P-gp) [41]): > 37
- Papp (human MDR1 (P-gp) [42]): 10 ×10⁻⁶ cm/s
